The nature of this data set: Toxicity liver stage against HepG2, at 10uM. Also on record: test concentration 10 uM, cell line HepG2-A16-CD81EGFP. It counts as cell-based. The settings on record: human, HepG2-A16-CD81EGFP cells; read-out: INHIBITION
An outline of the steps: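 Uninfected HepG2-A16-CD81EGFP cells, 3 × 10^3 per well, 1536-well, plated on prespotted compound at 10 μM final, parasite-free screening media added to match infected plates; puromycin 10 μM positive, DMSO 0.5% negative; run in parallel with 48 h PbLuc assay at 37 °C, 5% CO2; viability by CellTiter-Glo luminescence, normalized to controls.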
`Nc1nc2c(c3c1C(=O)NC3=O)CCC2`: the cytotoxicity at 10 µM was -4.21%.
On to `Cn1c(C(=O)Nc2nc[nH]n2)cc2ccccc21`, for which the cytotoxicity at 10 µM amounted to 1.24%.
As for `COCC(C)(O)CNC(=O)Nc1cccc(OC)c1OC` (stereo unspecified), the figure is -2.75%.
Turning to `COc1cc(N2C[C@H]3CN(CC(=O)N(C)C)C(=O)[C@H]3C2)ncn1`, the cytotoxicity at 10 µM was found to be 96.6%.
Consider `CN(C)C[C@H]1C[C@@H]2CN(C(=O)c3ccco3)C[C@@H]2O1`, for which the cytotoxicity at 10 µM was -5.77%.
`O=C(N1CCOCC1)N1C[C@@H]2OCCN(C(=O)c3ccco3)[C@@H]2C1`: the cytotoxicity at 10 µM is -135%.
For `O=S1(=O)N=C(SCc2ccc(Cl)cc2)Nc2ccc(F)cc21`, the cytotoxicity at 10 µM is 27.6%.
Regarding `CCCNC(=O)c1cc2c([nH]c1=O)CC(c1cccs1)CC2=O` (stereo unspecified), the cytotoxicity at 10 µM came out at 50.9%.
Take `CCc1nc(NCc2ccccn2)c2c(n1)c(C)nn2C`: the cytotoxicity at 10 µM is 8.92%.
The figure for `Cc1ccc(NC(=O)N2CCN(Cc3ccccn3)CC2)cc1Cl` is -7.21%; for `COc1ccc([C@@H]2NC(=O)N[C@H]3OCCC[C@H]32)cc1` it is 1.49%.
Turning to `CCn1nc(C)c2nnn(CC(=O)Nc3cccc(C)c3)c(=O)c21`, the cytotoxicity at 10 µM amounted to 10.1%.
`Cc1nc[nH]c1CN(Cc1ccc(F)cc1)C1CC(C)(C)NC(C)(C)C1`: the cytotoxicity at 10 µM was 0.92%.
As for `CC(=O)NCC(=O)NCC1(O)CCN(c2cnccn2)C1` (stereo unspecified), the figure is 7.89%; as for `CN(C)C(=O)CN1CCCC(Cc2ccc(N3CCCC3)nn2)C1` (stereo unspecified), 3.77%; as for `Cc1cc2c(=O)n3c(nc2s1)CCN(C(=O)c1cnn(C)c1C)CC3`, 0.359%.
In the case of `CC(=O)NC(Cc1c[nH]c2cc(F)ccc12)C(=O)Nc1cnn(C)c1` (stereo unspecified), the cytotoxicity at 10 µM amounted to 13.9%.
The figure for `CCN(Cc1cc(Br)ccc1F)C(=O)C(C)NC(N)=O` (stereo unspecified) is 11.6%; for `CC(=O)Nc1cccc(CN2CCN(C3=NCC(C)(C)S3)CC2)c1` it is 0.955%; for `NS(=O)(=O)c1cnn(CC(=O)Nc2c(Cl)cccc2Cl)c1` it is -7.2%.
The figure for `COC(=O)C(NC(=O)c1ccc(C)cc1C)c1cccnc1` (stereo unspecified) is -41.9%; for `CC1COC2(CCN(C(=O)c3ncoc3C(C)C)CC2)O1` (stereo unspecified) it is 1.15%; for `CN(C(=O)C1CC(=O)N(CCc2ccccc2)C1)c1nccs1` (stereo unspecified) it is 9.89%.
As for `Cc1noc(C)c1S(=O)(=O)N(CC(N)=O)CC(C)C`, the figure is -6.46%.
`CCOCC(=O)NCC1(NC(C)c2ccccc2)CCOCC1` (stereo unspecified): the cytotoxicity at 10 µM was -8.01%.
The figure for `COc1ccc2oc(C(C)NC(=O)NCC(C)(C)C(N)=O)c(C)c2c1` (stereo unspecified) is -9.51%.
`CCS(=O)(=O)N1CCCC(c2nc3ccccc3n2C(C)C)C1` (stereo unspecified): the cytotoxicity at 10 µM was -6.11%.
As to `CSc1ccc(S(=O)(=O)NC2CNC(=O)C2)cc1` (stereo unspecified), the cytotoxicity at 10 µM was -2.46%.
As for `O=C(NCCSCc1cccs1)C1CCCN(C(=O)N2CCCC2)C1` (stereo unspecified), the figure is -13.6%; as for `CSc1ccc(NCC(=O)Nc2c(C)nn(C)c2C)cc1F`, 10.7%; as for `CCC(NCc1cc[nH]n1)c1nc(C(F)(F)F)cs1` (stereo unspecified), 6.12%.
The figure for `O=C(Nc1cccc(OCC(F)F)n1)c1ccncc1F` is -3.33%.
As for `Cc1cc(C)n(C2CN(CC(=O)NCc3ccccn3)C2)n1`, the figure is -2.92%; as for `COC(=O)C(NC(=O)COC1CCCCC1)c1ccccc1` (stereo unspecified), -21.4%; as for `O=S(=O)(Cc1c(F)cccc1F)NCCOc1cccnc1`, -39.7%.
For the molecule `COc1ccc(C(C)N2CCC(OC)CC2)cc1Cl` (stereo unspecified), the cytotoxicity at 10 µM was -53.2%.
As for `CCN(Cc1noc(CC(C)C)n1)Cc1ccccc1C`, the figure is -50.8%.
Turning to `Cc1nc(COC[C@@]23CCC[C@@H]2CN(Cc2cnn(C)c2)C3)cs1`, the cytotoxicity at 10 µM is -101%.
In the case of `CCC1=NC2(CCC(C(=O)Nc3ccc(F)cc3)CC2)C(=O)N1C` (stereo unspecified), the cytotoxicity at 10 µM turned out to be 2.26%.
As for `COCC1CN(C(=O)c2cccn2C)Cc2nccn2C1` (stereo unspecified), the figure is 6.92%; as for `Cc1cc(CN(C)C(=O)c2cc(COc3ccccc3)[nH]n2)n[nH]1`, 5.76%; as for `CCOc1cccc(C2CC(=O)NCc3nc(N)sc32)c1` (stereo unspecified), -9.23%.
`CC(C)CN1CC(c2nc(-c3cccc(F)c3)c[nH]2)CC1=O` (stereo unspecified): the cytotoxicity at 10 µM was determined as 4.52%.
As to `Cc1ccc(CN(C)C(=O)c2cc(Cn3ccnc3C(C)C)[nH]n2)o1`, the cytotoxicity at 10 µM was determined as 0.073%.
The figure for `COc1cc(NCCCSc2nnc(C)s2)ncn1` is 20.6%; for `Cc1ccc(NC2(C(=O)N3CCn4cncc4C3)CCCCC2)cc1C` it is 8.47%; for `CCc1ccc2nc(NCCCN(CCO)CCO)cc(C)c2c1` it is -13.3%.
As for `CCN(C(C)=O)C1CCN(c2nccc(C3CCCC3)n2)C1` (stereo unspecified), the figure is -5.35%; as for `NC1(C(=O)NCC2CCCN(Cc3ccccc3F)C2)CCCC1` (stereo unspecified), -43.2%.
As to `Cn1cccc1C(=O)N1CC[C@@]2(O)CCN(S(C)(=O)=O)C[C@H]2C1`, the cytotoxicity at 10 µM is -10.7%.
Turning to `CC(C)c1nc(CNC(=O)c2ccc(C(C)N3CCCCC3)o2)cs1` (stereo unspecified), the cytotoxicity at 10 µM is -9.93%.
The figure for `CN(C)c1nc(NCCc2ccnn2C)ncc1F` is -9.83%.
For the molecule `Cc1cc(C)c2c(NCCC3(O)CCCC3)ncnc2n1`, the cytotoxicity at 10 µM is -4.44%.
As for `OCC1(O)CCN(Cc2ccc(C3CCCCO3)o2)CC1` (stereo unspecified), the figure is -5.95%; as for `CN1CCN(Cc2noc(CC3CCc4ccccc43)n2)CC1` (stereo unspecified), -20.1%.
The figure for `CC(C)c1cc(N[C@@H](CO)C(N)=O)n2nccc2n1` is -1.28%; for `CCc1ccccc1OCCN(C)C(=O)CCN1CCCO1` it is -43%; for `CCNc1ncc(C(=O)N2CCOC(CCCc3ccccc3)C2)cn1` (stereo unspecified) it is 79.2%.
Consider `Cc1ccc(F)c(NC(=O)CCC(=O)N(C)Cc2cc(C3CC3)[nH]n2)c1`, for which the cytotoxicity at 10 µM came to 7.28%.
The figure for `CC(C)CN1C(=O)CC[C@H]2CN(Cc3ncc[nH]3)CC[C@H]21` is -3.25%; for `CN(C)C(C(=O)N1CCN(C(=O)c2ccc[nH]2)CC1)c1ccc(F)cc1` (stereo unspecified) it is -5.19%; for `CCn1nc(C)cc1C(=O)NCc1cccnc1N(C)C` it is -5.54%.
Consider `Cc1ccc2c(c1)cc(CN1CC[C@](C)(O)[C@H](C)C1)n2C`, for which the cytotoxicity at 10 µM was determined as 0.379%.
The figure for `Cc1cccnc1CC(C)NC1Cc2ccccc2C1` (stereo unspecified) is 4.69%; for `CCCN1CCCC1c1ccc(C(=O)N2CCOCC2)s1` (stereo unspecified) it is -146%; for `CCc1nc(C2CCCN(C(=O)c3ccccc3Cl)C2)no1` (stereo unspecified) it is -5.43%.
With `CCn1ncc2c1CCCC2NCc1ccc(OC)cc1OC` (stereo unspecified), the cytotoxicity at 10 µM was -2.06%.
As for `Cc1nccn1C1CCCN(C(=O)c2cc3c(F)cccc3[nH]2)C1` (stereo unspecified), the figure is 5.32%; as for `COCc1nc(CN(CC(N)=O)C(C)C)cs1`, -8.39%; as for `O=C(CN1CCCC(Cn2cncn2)C1)NCCc1cccs1` (stereo unspecified), -17.6%.
As for `CCc1nc(CN2CCN(CC(O)c3ccccc3)CC2)no1` (stereo unspecified), the figure is -15.3%.
The figure for `Cc1cccc(C(=O)NCc2ccc(S(N)(=O)=O)cc2)n1` is -4.25%; for `c1ccc(OCc2ccncc2)c(CNC2CCc3ncnn3C2)c1` (stereo unspecified) it is -2.35%; for `c1ccc(-c2nccc(CNCC3CCCN3c3cccnn3)n2)cc1` (stereo unspecified) it is -1.17%.
For `CCOc1ccnc(N2CCN(C(=O)c3cc(Cl)c[nH]3)CC2)n1`, the cytotoxicity at 10 µM was -9.29%.
Consider `CC(C)c1nnc2n1CCN(C(=O)c1ccnc(N(C)C)c1)C2`, for which the cytotoxicity at 10 µM is 3.06%.
As for `Cc1ncccc1CNCC1CCN(CC(O)c2ccccc2)CC1` (stereo unspecified), the figure is -6.76%; as for `Cc1ccc(NC2CCN(C(=O)CN(C)C3CC3)CC2)nn1`, 4.64%.
As for `Cc1ccc(C#N)cc1NC(=O)NC1CCCN(c2ncccn2)C1` (stereo unspecified), the figure is -10.2%; as for `CN(CC1CN(Cc2cn3ccsc3n2)CCO1)c1cccnn1` (stereo unspecified), 4.55%; as for `Cc1ccc(=O)n(CC2(O)CCN(Cc3cc(C)c(O)c(C)c3)CC2)n1`, 1.7%.
In the case of `Cn1cc(CNC2CCc3c(ccc(=O)n3Cc3ccncc3)C2)cn1` (stereo unspecified), the cytotoxicity at 10 µM was -102%.
The figure for `Cc1c(Br)cccc1C(=O)NCC1CCCNC1` (stereo unspecified) is 19.8%.
The figure for `CN(Cc1ccco1)[C@@H]1CN(C(=O)c2ccnnc2)[C@@H]2CCCO[C@H]12` is -7.93%; for `COCC1CC2(CCN(C(=O)c3cnc4ccccc4c3)CC2)CO1` (stereo unspecified) it is -142%.
Consider `CCc1ccc(CN2C[C@H](OC)[C@H]3COC[C@H]32)o1`, for which the cytotoxicity at 10 µM stood at 5.22%.
On to `O=C(c1cocn1)N1C[C@H]2CCC[C@@]2(COc2ccccn2)C1`, for which the cytotoxicity at 10 µM is -0.798%.
The figure for `CCN1CCCC12CCN(Cc1cccnc1OC)CC2` is 13.4%; for `COc1cccc(CNC(Cc2cccs2)c2nc(C)c(C)s2)c1OC` (stereo unspecified) it is -12.9%.
The figure for `COc1ccc(S(=O)(=O)N2CCN(C)c3ncccc3C2)cc1` is -110%; for `Cc1nc(CN2CCO[C@@H]3CN(Cc4ccccn4)CC[C@@H]3C2)cs1` it is 7.02%.
As for `O=C(NC1CC1)[C@H]1C[C@H]2OCC[C@H]2N(Cc2cccnc2)C1`, the figure is 0.698%; as for `Cc1ccc2c(c1)C(NC1CC1)CC21CCNCC1` (stereo unspecified), -98%; as for `O=C1COC2(CCN(c3cccc(F)c3)CC2)CN1Cc1ccccn1`, -2.94%.
On to `N#Cc1cccc(N2CCCC3(C2)CN(c2ncccn2)CCO3)n1` (stereo unspecified), for which the cytotoxicity at 10 µM was 17.8%.
Take `Cc1cccc(S(=O)(=O)N2C[C@@H]3C[C@H](C(=O)N(C)C)[C@H](C2)O3)c1`: the cytotoxicity at 10 µM is -5.18%.

The values above are taken from ChEMBL document CHEMBL4513216, “Probing the Open Global Health Chemical Diversity Library for Multistage-Active Starting Points for Next-Generation Antimalarials” (ACS Infect Dis, 2020).
